Measurements of several laboratories.
Each line is one published result; the experiments were not run side by side.
Target: Calcium/calmodulin-dependent protein kinase kinase 2 (CAMKK2, Homo sapiens, UniProt Q96RR4)

SMILES | assay | conditions | quantity | result
Cn1cc(-c2cccc(N3CCc4c(sc5c4CC(C)(C)C5)C3=O)c2CO)cc(Nc2ccncn2)c1=O | enzyme activity, inhibitor | 1 µM | inhibition | -7%
Cn1cncc1[C@](O)(COc1ccc(C#N)cc1-c1ccc(OC(F)(F)F)cc1)c1ccc(C#N)cc1 | cell-free assay, competition with immobilised ligand | 1 µM | remaining binding | 100%
O=c1[nH]c2ccccc2n1C1CCN(Cc2ccc(-c3[nH]c4cc5ncnc5cc4nc3-c3ccccc3)cc2)CC1 | cell-free assay | 0.5 µM | remaining signal | 112%
N#CC1(c2ccccn2)CCN(Cc2cc(C(=O)O)c(=O)n3ccccc23)CC1 | cell-free assay, competition with immobilised ligand | 1 µM | remaining binding | 100%
Cc1nn(C)cc1-c1nc2c(N3CCN(Cc4ccc(Cl)cc4)CC3)c(Cl)cnc2[nH]1 | binding, competition with immobilised ligand | 1 µM | remaining binding | 100%
Nc1ncc(-c2nc(N3CCOCC3)nc(N3CCOCC3)n2)c(C(F)F)n1 | binding, competition with immobilised ligand | 10 µM | remaining binding | 65%
CC(C)(C)c1cc(C=C(C#N)C#N)cc(Br)c1O | enzyme activity, inhibitor | 0.5 µM | remaining activity | 92.5%
COc1ncccc1-c1cnn2ccc(N3CCN(C(=O)OC(C)C)CC3)nc12 | binding, competition with immobilised ligand | 1 µM | remaining binding | 88%
